In ChEMBL document CHEMBL1687886, “N-cyclic bay-substituted perylene G-quadruplex ligands have selective antiproliferative effects on cancer cells and induce telomere damage” (J Med Chem, 2011):
Activity calls are given as the source filed them. No cut-off for these calls is given here.

What was measured:
Nucleic Acid [1] = assay: Binding affinity to human 21-TT G-quadruplex DNA structure assessed as first step association constant by electrospray ionization mass spectrometry; type: nucleic-acid assay
Method in brief: (§1)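 ESI-MS in 150 mM ammonium acetate; DNA 5 μM final (per duplex or quadruplex unit); ligand at drug/DNA ratios 0.5 to 4. Methanol (15%) added just before injection, after binding equilibrium. K1 and K2 for 1:1 and 2:1 complexes, and % bound DNA, taken from relative peak intensities assuming equal response factors. At least three repeats.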

Nucleic Acid [2] = assay: Binding affinity to human 21-TT G-quadruplex DNA structure assessed as second step association constant by electrospray ionization mass spectrometry; type: nucleic-acid assay; method in brief: as §1
Nucleic Acid [3] = assay: Binding affinity to human DK66 duplex DNA structure assessed as first step association constant by electrospray ionization mass spectrometry; type: nucleic-acid assay; method in brief: as §1
Nucleic Acid [4] = assay: Stabilization of 21-mer human F21T G4-telomeric quadruplex assessed as change in melting temperature at 1 uM by FRET assay; type: nucleic-acid assay
Nucleic Acid [5] = assay: Stabilization of human duplex DNA T-loop assessed as change in melting temperature at 1 uM by FRET assay; type: nucleic-acid assay
Nucleic Acid [6] = assay: Binding affinity to human 21-TT G-quadruplex DNA structure assessed as bound DNA at 5:5 DNA to drug ratio by electrospray ionization mass spectrometry; type: nucleic-acid assay; method in brief: as §1
Nucleic Acid [7] = assay: Binding affinity to human 21-TT G-quadruplex DNA structure assessed as bound DNA at 5:10 DNA to drug ratio by electrospray ionization mass spectrometry; type: nucleic-acid assay; method in brief: as §1
Nucleic Acid [8] = assay: Binding affinity to human DK66 duplex DNA structure assessed as bound DNA at 5:20 DNA to drug ratio by electrospray ionization mass spectrometry; type: nucleic-acid assay; method in brief: as §1
Nucleic Acid [9] = assay: Binding affinity to human 21-TT G-quadruplex DNA structure at 1:1 DNA to calf thymus DNA ratio by competitive inhibition assay; type: nucleic-acid assay; set-up: concentration or dose not given beside the values
Method in brief: (§2)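 ESI-MS competition: quadruplex DNA and ligand each 5 μM final, plus calf thymus DNA at duplex/quadruplex ratios 1 and 5 (by phosphate concentration), in ammonium acetate. Percentage bound quadruplex and normalized bound quadruplex (N%) measured by mass spectrometry. SD over at least three independent experiments.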

Nucleic Acid [10] = assay: Binding affinity to human 21-TT G-quadruplex DNA structure at 1:5 DNA to calf thymus DNA ratio by competitive inhibition assay; type: nucleic-acid assay; set-up: concentration or dose not given beside the values; method in brief: as §2
BJ [11] = assay: Induction of DNA damage response in human BJ cells expressing SV40 early region EHLT assessed as phosphorylation of gamma H2AX at 3 uM after 24 hrs by immunofluorescence; type: functional, cell-based
Method in brief: (§3)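 BJ-EHLT and BJ-hTERT fibroblasts exposed to a range of concentrations for 24 h. Fixed in 2% formaldehyde, permeabilized in 0.25% Triton X-100, immunostained for γ-H2AX and 53BP1. Percentage of positive cells scored. Three independent experiments, SD.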

BJ [12] = assay: Antiproliferative activity against human BJ cells expressing SV40 early region EHLT at 3 uM after 24 hrs by Coulter counter method; type: functional, cell-based; conditions: TDE = time-dependent effect
Method in brief: (§4)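 Cells seeded at 5 ×10^4 per dish; compounds freshly dissolved and added to the medium 24 h after plating, at 0.5 μM or 3 μM (3 μM only for one derivative). Cell number by Coulter counting and viability by trypan blue exclusion daily, day 1 to day 8. Growth inhibition of treated vs untreated cells calculated at days 2, 4, 6 and 8. Representative experiments in quintuplicate, SD shown.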

BJ [13] = assay: Growth inhibition of human BJ cells expressing SV40 early region EHLT at 3 uM on day 8 after 24 hrs trypan blue assay; type: functional; conditions: read-out: GI; method in brief: as §4
BJ [14] = assay: Antiproliferative activity against human BJ cells expressing TERT at 0.5 uM after 2 to 8 days by trypan blue assay; type: cell-based; method in brief: as §4
BJ [15] = assay: Induction of DNA damage response in human BJ cells expressing human TERT assessed as phosphorylation of gamma H2AX after 24 hrs by immunofluorescence; type: functional, cell-based; method in brief: as §3
BJ [16] = assay: Induction of DNA damage response in human BJ cells expressing human TERT assessed as phosphorylation of […] after 24 hrs by immunofluorescence; type: functional, cell-based; method in brief: as §3

Row | Compound | log Ks (Nucleic Acid [1]) | log Ks (Nucleic Acid [2]) | log Ks (Nucleic Acid [3]) | ΔTm (Nucleic Acid [4]) [°C] | ΔTm (Nucleic Acid [5]) [°C] | Activity (Nucleic Acid [6]) [%] | Activity (Nucleic Acid [7]) [%] | Activity (Nucleic Acid [8]) [%] | Activity (Nucleic Acid [9]) [%] | Activity (Nucleic Acid [10]) [%] | Activity (BJ [11]) | Activity (BJ [12]) | inhibition of growth at 3 µM (BJ [13]) [%] | Activity (BJ [14]) | Activity (BJ [15]) | Activity (BJ [16])
1 | CNCCOCCN1C(=O)c2ccc3c4c(N5CCCCC5)cc5c6c(ccc(c7c(N8CCCCC8)cc(c2c37)C1=O)c64)C(=O)N(CCOCCNC)C5=O | 4.6 | 4.8 | 3.7 | 12.9 | -0.4 | 13 | 37 | 9 | – | – | – | – | – | – | – | –
2 | CN1CCN(CCOCCN2C(=O)c3ccc4c5c(N6CCCCC6)cc6c7c(ccc(c8c(N9CCCCC9)cc(c3c48)C2=O)c75)C(=O)N(CCOCCN2CCN(C)CC2)C6=O)CC1 | 3.9 | – | 3.8 | 5.2 | -0.1 | – | – | 10 | – | – | – | – | – | – | – | –
3 | O=C1c2ccc3c4c(N5CCCCC5)cc5c6c(ccc(c7c(N8CCCCC8)cc(c2c37)C(=O)N1CCN1CCCCC1)c64)C(=O)N(CCN1CCCCC1)C5=O | 4.8 | 4.6 | 3.8 | 18.7 | 0.2 | 22 | 33 | 12 | 13 | 9 | Active | tde | 50 | Toxic | Dose-dependent effect | Dose-dependent effect
4 | O=C1c2ccc3c4c(N5CCCCC5)cc5c6c(ccc(c7c(N8CCCCC8)cc(c2c37)C(=O)N1CCOCCN1CCCCC1)c64)C(=O)N(CCOCCN1CCCCC1)C5=O | 4.7 | 4.8 | 4.2 | 9.3 | -0.2 | 23 | 34 | 20 | 19 | 14 | – | – | – | – | – | –
